The nature of data set [1]: Volume of distribution at steady state in Wistar Han rat at 1 mg/kg, iv. In kind it is ADME, organism-based. Further details: dose 1 mg/kg, route intravenous. To be noted: in vivo, read-out: Vdss. In a few lines: (§1)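 Wistar Han or Sprague Dawley rats given 1 mg/kg iv as a solution or 5 mg/kg po as a suspension. Plasma taken at several time points and quantified by HPLC-MS/MS. Parameters derived by non-compartmental analysis.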

The nature of data set [2]: Permeability from apical to basolateral side of human Caco2 cells. The data set is classed as ADME, cell-based. The following applies: Caco-2, read-out: permeability.
Data set [3] can be described thus: Permeability from basolateral to apical side of human Caco2 cells. In kind it is ADME, cell-based. To be noted: Caco-2, read-out: permeability. In general terms: Passage across Caco-2 layers is used to estimate intestinal permeability.
Data set [4] can be described thus: Mean residence time in Wistar Han rat at 1 mg/kg, iv. To be noted: in vivo. Further details: dose 1 mg/kg, route intravenous. The data set is classed as ADME, organism-based. In a few lines:
as §1

Data set [5] can be described thus: Oral bioavailability in Wistar Han rat at 5 mg/kg. The data set is classed as ADME, organism-based. The following applies: in vivo. In a few lines:
as §1

A short description of data set [6]: Ratio of drug uptake in brain to plasma of Wistar Han rat. The data set is classed as ADME. To be noted: brain and plasma, read-out: BPR.
The nature of data set [7]: Oral bioavailability in Wistar Han rat at 10 mg/kg. In kind it is ADME, organism-based. The following applies: in vivo. In a few lines: (§2)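 Wistar Han rats dosed orally with a suspension, at 10 mg/kg or 10 µmol/kg. Plasma taken at several time points and quantified by HPLC-MS/MS. Bioavailability derived by non-compartmental analysis.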
Data set [8] can be described thus: Oral bioavailability in Wistar Han rat at 10 umol/kg. The data set is classed as ADME, organism-based. The following applies: in vivo. In a few lines: as §2
The nature of data set [9]: Volume of distribution at steady state in Wistar Han rat at […], iv. The data set is classed as ADME, organism-based. The following applies: in vivo, read-out: Vdss.
The nature of data set [10]: Mean residence time in Wistar Han rat at […], iv. The data set is classed as ADME, organism-based. To be noted: in vivo.

The source of these data is ChEMBL document CHEMBL3352390, “Selective CB2 receptor agonists. Part 2: Structure-activity relationship studies and optimization of proline-based compounds” (Bioorg Med Chem Lett, 2015).

The structures appear in SMILES notation.

A word on the MRT: it is the average time that molecules of a dose stay in the body. The bioavailability is the share of a dose that reaches the circulation, judged against a reference dose that is usually intravenous. A high value points to much systemic uptake.

With `CC(C)(C)c1cc(NC(=O)[C@@H]2CCCN2c2ccc(Cl)cc2)no1`, the Vd in data set [1] is 7.9 L/kg. Besides, the Papp A→B in data set [2] amounted to 24 ×10⁻⁶ cm/s. In data set [3], the Papp B→A came out at 18 ×10⁻⁶ cm/s. The same molecule had an MRT in data set [4] of 1 h. Further, in [5], the bioavailability amounted to 5%.

As to `CC(C)(C)c1cc(NC(=O)[C@@H]2CCC(=O)N2c2ccc(Cl)cc2)on1`, the Vd in data set [1] was 4.5 L/kg. In addition, in data set [2], the Papp A→B came to 11 ×10⁻⁶ cm/s. Besides, in [6], the Kp turned out to be 0.41. The Papp B→A in data set [3] stood at 23 ×10⁻⁶ cm/s. Further, in [4], the MRT is 1.3 h. In addition, the bioavailability in data set [7] worked out at 44%.

`CC(C)(C)c1cc(NC(=O)[C@@H]2CCC(=O)N2c2ccc(C(F)(F)F)cc2)on1`: the Papp A→B in data set [2] was 14 ×10⁻⁶ cm/s. In data set [8], this molecule displayed a bioavailability of 88%. For the same molecule, in [9], the Vd came to 3.8 L/kg. In addition, the Kp in data set [6] came out at 0.9. Besides, the Papp B→A in data set [3] came to 7.5 ×10⁻⁶ cm/s. The molecule also yielded an MRT in data set [10] of 6 h.

For `CC(C)(C)c1cc(NC(=O)[C@@H]2C[C@@H](O)CN2CC2CCOCC2)on1` (relative stereo), the bioavailability in [8] came out at 18%. Also, the Vd in [9] came out at 1.3 L/kg. The same molecule yielded an MRT in data set [10] of 0.34 h.
